Screening results as filed in PubChem BioAssay.
The list is not random: actives were taken first. Their share in the collection is about 3.3%.
5HT1E ag – 5-HT1E (human) receptor agonism. hit rate 0.69% among 65,000. CHO 5-HT1E Ga15 NFAT-bla reporter, FRET; 0% DMSO wells, 100% control agonist wells. P28566. activation, % at 6 µM;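 active = activation above a set limit, the screen-wide mean activation plus 3 SD, cut at about 8.5% in these data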;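 also: 100% = positive control agonist at 1 µM giving full maximal response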
5HT1a antag – blocks the human serotonin 5-HT1a receptor; P08908; CHO 5-HT1a Ga15 NFAT-bla reporter, antagonist mode; inhibition, % at 10 µM; hit rate 0.68% among 62,000; AID 612;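 active = inhibition above the mean of all tested compounds plus 3 SD, cut at about 43% in these data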;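 also: receptor stimulated by 5-CT agonist at 100 nM near EC80; beta-lactamase reporter measured by ratiometric fluorescence of a cleavable substrate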
Target sequence (P08908 whole entry, looked up): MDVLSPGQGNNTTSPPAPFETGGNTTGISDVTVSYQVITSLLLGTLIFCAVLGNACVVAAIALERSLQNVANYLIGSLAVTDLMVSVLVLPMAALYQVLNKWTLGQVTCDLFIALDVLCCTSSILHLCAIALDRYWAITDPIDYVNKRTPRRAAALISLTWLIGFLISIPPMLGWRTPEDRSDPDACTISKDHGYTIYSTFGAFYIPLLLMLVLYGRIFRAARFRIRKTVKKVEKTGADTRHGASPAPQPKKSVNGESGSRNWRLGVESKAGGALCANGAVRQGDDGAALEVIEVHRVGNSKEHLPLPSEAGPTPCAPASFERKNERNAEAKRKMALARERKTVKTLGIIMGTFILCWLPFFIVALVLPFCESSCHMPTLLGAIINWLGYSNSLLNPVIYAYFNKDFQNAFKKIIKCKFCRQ
HEK293 NFkB inh – inhibitors of the PMA/ionomycin-induced NF-kB reporter in HEK293 cells; HEK-293 NF-kB luciferase reporter, luminescence; inhibition, % at 3 µM; hit rate 0.21% among 62,000;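 active = inhibition above the mean of all tested compounds plus 3 SD, cut at about 40% in these data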;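 also: 0% = stimulated DMSO wells and 100% = 10 µM reference inhibitor 5653914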
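System: NF-kB luciferase reporter HEK-293 cells | Replication: Single test | Control set: DMSO vs reference inhibitor | Evaluation: % inhibition | Schedule: 1 h pretreatment, 16 h stimulation, 37 °C | Probe or stimulus: PMA with ionomycin | Compound dosing: One dose, 3 µM | Detection: Luciferase luminescence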
5HT1a ag – activates the human 5-HT1a serotonin receptor; P08908; CHO 5-HT1a Ga15 NFAT-bla reporter, FRET ratio; 0% basal, 100% maximal reference agonist; activation, % at 10 µM; hit rate 0.56% among 65,000; AID 567;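 active = activation above the screen-wide mean activation plus 3 SD, cut at about 19% in these data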;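 also: 0% = DMSO wells and 100% = 5-CT at EC100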
HTR1E antagonist – antagonists of human 5-HT1E serotonin receptor. CHO 5-HT1E Ga15 NFAT-bla reporter, FRET, antagonist. inhibition, % at 6 µM. hit rate 0.99% among 65,000. AID 571;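 active = inhibition above a set limit, the mean inhibition across every tested compound plus 3 SD, cut at about 29% in these data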;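 also: signal is the 460 over 535 nm emission ratio of beta-lactamase substrate; 0% = agonist plus DMSO wells and 100% = wells without agonist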
Jurkat viability – reduces viability or proliferation of Jurkat cells | hit rate 1.2% among 56,000 | Jurkat E6.1 viability, ATP luminescence, 48 h | inhibition, % at 4 µM;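 active = inhibition above the mean inhibition of all tested compounds plus 3 SD, cut at about 28% in these data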
* = called active by the depositor; / = no result shown.

SMILES	5HT1E ag	5HT1a antag	HEK293 NFkB inh	5HT1a ag	HTR1E antagonist	Jurkat viability
COc1ccc(N2CCN(C(c3ccccc3)c3nnnn3Cc3ccc(F)cc3)CC2)cc1 (configuration not stated)	0.0	8.2	15.1	-1.2	3.7	4.5
CC(C)(C)C(=O)c1sc(Nc2ccccc2)nc1N	0.2	12.5	-48.5	-2.3	-6.0	-3.7
Cc1noc(C)c1CSc1nc2ccccc2[nH]1	-1.2	-2.3	15.5	67.0*	13.7	11.4
COc1ccc(N2CCN(c3oc(COc4ccc(Cl)cc4Cl)nc3C#N)CC2)cc1	-0.1	58.7*	22.5	-0.9	-0.8	-5.7
Cc1ccc(C)c(S(=O)(=O)Nc2ccc3scnc3c2)c1	0.0	20.2	7.7	-2.0	10.5	91.5*
N#Cc1c(N)nc(SCc2ccccn2)c(C#N)c1-c1cccs1	0.0	/	/	5.2	29.7*	/
Cc1ccc(-c2nnn(CC(=O)Nc3ccccc3-c3ccccc3)n2)c(-n2cnnn2)c1	-0.6	27.2	14.2	-1.4	3.2	-5.3
O=C(CCc1ccccc1)Nc1ccc(Cl)cn1	-0.7	20.7	15.0	-1.7	19.7	77.8*
c1ccc(OCCCCn2cnc3ccccc32)cc1	-0.3	15.6	2.5	-2.0	9.9	32.6*
Cc1ccccc1N1CCN(Cc2cccc(C(=O)O)c2)CC1	21.8*	8.2	8.5	-0.4	4.0	-2.5
CCC(CC)C(=O)Nc1cc(C)c2c(=O)oc3ccccc3c2n1	0.5	-50.9	-2.1	2.0	30.7*	-3.7
CCCCn1c(SCC(=O)N2CCCc3ccccc32)nc2c1c(=O)n(C)c(=O)n2C	0.1	-6.0	11.5	1.5	1.4	-0.9
Cc1c(C(=O)c2no[n+]([O-])c2C(=O)c2cnn(C)c2C)cnn1C	-1.1	45.6*	10.3	-0.7	9.7	-3.1
O=C(Cn1cccc1C(=O)c1ccccc1)NCc1cccs1	28.9*	5.9	11.7	-2.1	3.9	-1.4
O=C(CCCNS(=O)(=O)c1cccs1)N1CCN(c2cccc(Cl)c2)CC1	-0.6	-3.3	10.4	2.1	0.8	/
CCOC(=O)c1cc2c(=O)n3ccccc3nc2n(CCCOC)c1=NC(C)=O	6.9	-45.0	9.6	22.7*	0.5	/
Cc1nc2c(c(=O)n1CC1CCCO1)c1nc3ccccc3nc1n2Cc1ccc2c(c1)OCO2 (configuration not stated)	0.1	/	/	3.2	20.8	/
COc1ccc(/C=N/n2c(SC)nnc2-c2ccccc2)c(OC)c1OC	2.4	10.1	-1.8	-0.4	15.4	67.6*
Cc1ccnc(SCC(=O)Nc2sc3c(c2C#N)CCCC3)n1	-0.9	10.6	24.2	1.6	12.9	90.2*
CCCCOc1ccc(-c2nnn(CC(=O)NCc3ccco3)n2)cc1	-0.4	34.9	-15.4	-2.7	29.4*	18.1
O=C(Nc1ccc2oc(-c3cccnc3)nc2c1)c1cccnc1	0.7	0.0	8.0	-3.2	5.3	-4.3
COc1ccc(C2=Nn3c(nnc3-c3ccc(OC)cc3)SC2)cc1	-0.2	42.7*	24.6	-0.6	78.6*	93.2*
O=C(NCCCn1ccnc1)C1c2ccccc2Oc2ccccc21	0.3	-4.2	10.6	-1.0	-6.1	2.7
O=C(NC1CCCCC1)C(c1ccccc1F)N(Cc1ccco1)C(=O)Cn1nnc2ccccc21 (configuration not stated)	-1.0	54.7*	10.7	1.4	10.6	2.1
COC(=O)c1cccc(Nc2nc3ccccc3nc2C)c1	0.1	6.5	17.3	-1.2	-3.2	3.7
SMILES	5HT1E ag	5HT1a antag	HEK293 NFkB inh	5HT1a ag	HTR1E antagonist	Jurkat viability
Fc1ccc(CSc2ncnc3c2oc2ccccc23)cc1	0.7	-7.1	6.7	1.0	-0.2	-2.0
COC(=O)c1ccc(CSc2ccc3nnc(-c4ccc(OC)c(OC)c4)n3n2)o1	0.7	-9.3	26.1	1.9	18.4	3.0
CC(C)Cc1nc2oc3c(NCc4cccnc4)ncnc3c2c2c1CCC2	2.0	-2.2	4.2	0.0	35.2*	3.6
COc1ccc(-c2cn3c(C)c(C(=O)Nc4cc(NC(C)=O)ccc4OC)sc3n2)cc1	0.5	16.5	24.2	4.2	2.0	48.1*
COC(=O)c1cc(N2C(=O)C3C(C2=O)C2(C)C=CC3(C)O2)ccc1Cl (configuration not stated)	-0.6	-2.5	9.1	0.9	2.5	10.2
Cc1cc(NC(=O)C2CCN(S(=O)(=O)c3cnc[nH]3)CC2)ccc1Br	0.5	-2.2	9.4	-2.1	6.8	1.6
O=C(Nc1ccc2c(c1)OCO2)N1CCN(S(=O)(=O)c2ccc(Cl)cc2)CC1	14.5*	8.5	3.6	-3.4	19.7	-2.3
Fc1ccccc1N1CCN(c2nc3ccccc3n3nnnc23)CC1	-0.7	-2.3	17.2	-1.7	-2.1	-1.0
CCN(CC)c1ccc(NC(=O)c2cc(OC)cc(OC)c2)c(C)c1	-1.1	52.0*	27.0	-1.7	42.1*	94.1*
O=C(CSc1ccc2nnc(-c3ccncc3)n2n1)N1CCc2ccccc21	0.0	-7.9	14.1	-0.8	-1.9	2.4
Cc1cc(C)c2c(=O)n(-c3ccccc3)[nH]c2n1	13.3*	-5.7	-1.5	-0.3	1.0	1.8
CCOc1ccccc1NC(=O)CCSc1nc2n[nH]c(C)c2c(=N)n1-c1ccccc1Cl	1.6	-4.7	14.3	5.8	23.7	/
O=C(Cn1c(-c2ccccc2)noc1=O)NCc1ccccc1	-0.7	16.9	-6.2	-2.2	1.2	6.5
CCOC(=O)c1oc2ccccc2c1NC(=O)c1cccc(OC)c1OC	0.3	33.1	7.2	-2.0	33.7*	5.1
COc1ccc2sc(N3C(=O)C4CC=C(C)CC4C3=O)nc2c1 (configuration not stated)	-0.6	12.0	-2.7	-0.8	2.4	6.9
COc1ccc(CCNc2ncnc3c2oc2ccccc23)cc1OC	0.3	4.7	37.0	0.1	11.9	83.8*
N=c1c2c(-c3ccccc3)c(-c3ccccc3)n(Cc3ccco3)c2ncn1Cc1ccco1	2.1	57.4*	12.2	-3.3	-7.0	47.3*
Clc1ccc(-c2nc(NCCN3CCOCC3)c3ccccc3n2)cc1	-0.3	-8.6	16.9	44.5*	3.4	5.8
c1cc(-c2nc3cc(Oc4ccc5oc(-c6ccncc6)nc5c4)ccc3o2)ccn1	0.4	-1.8	13.5	-0.2	0.8	-5.3
O=C(Cc1ccccc1)N[C@H](c1ccccc1)P(=O)(O)CO	-1.1	-1.9	9.9	1.2	4.3	-7.1
COc1ccc(CC(=O)Nc2cccc(-c3nnc(-c4ccccc4)o3)c2)cc1OC	-0.1	16.5	11.6	0.9	17.7	33.3*
O=C(Nc1ccc2oc(Cc3ccc(Cl)cc3)nc2c1)c1cccnc1	0.9	3.3	-10.0	-1.3	2.6	34.3*
